Results gathered from unrelated publications.
Lines come from different studies, so protocols differ.
Organism: Staphylococcus aureus
Observed: microbial growth

Structure (SMILES) | assay | system | setting | MIC
Cc1[nH]c(C(=O)Nc2ccc(C(=O)NCC(=O)O)cc2N2CCN(C(=O)OC(C)(C)C)CC2)c(Cl)c1Cl | broth dilution | ATCC29213 |  | > 32 µg/mL
CN[C@H](CC(C)C)C(=O)N[C@H]1C(=O)N[C@@H](CC(N)=O)C(=O)N[C@H]2C(=O)N[C@H]3C(=O)N[C@H](C(=O)N[C@H](C(=O)O)c4cc(O)cc(O)c4-c4cc3ccc4O)[C@H](O)c3ccc(c(Cl)c3)Oc3cc2cc(c3O[C@@H]2O[C@H](CO)[C@@H](O)[C@H](O)[C@H]2O[C@H]2C[C@](C)(N)[C@H](O)[C@H](C)O2)Oc2ccc(cc2Cl)[C@H]1O |  | ATCC29213 MSSA |  | 0.67 µM
Cc1nn(-c2ccccc2)c2c1C(c1cncs1)N(C(=O)c1ccncc1)N2 (centres unmarked) |  | MTCC96 | 24 h | 32 µg/mL
C=C/C=C(\C)CC[C@@H]1C[C@@H](O)CC(=O)O1 | broth dilution | ATCC6538P |  | 256 µg/mL
COc1ccc(C2c3c(C)nn(-c4ccccc4)c3NN2C(=O)c2ccncc2)cc1 (centres unmarked) |  | MTCC96 | 24 h | 64 µg/mL
CC1(C)S[C@@H]2[C@H](NC(=O)[C@H](N)c3ccccc3)C(=O)N2[C@H]1C(=O)O |  |  | 24 h | < 1.25 µM
Cl.N[C@@H]1CCN(c2cc(C(=O)NCC(=O)O)ccc2NC(=O)c2cc(Br)c(Br)[nH]2)C1 | broth dilution | ATCC29213 |  | > 32 µg/mL
O=C(OC[C@H]1O[C@@H](OC(=O)c2cc(O)c(O)c(O)c2)[C@H](OC(=O)c2cc(O)c(O)c(O)c2)[C@@H](OC(=O)c2cc(O)c(O)c(O)c2)[C@@H]1OC(=O)c1cc(O)c(O)c(O)c1)c1cc(O)c(O)c(O)c1 | broth dilution |  | 16 h | 100 µg/mL
O=C(C=Cc1ccc(O)c(O)c1)OCCc1ccccc1 | broth dilution | FDA209 |  | 16 µg/mL
CC(O)CSc1nnc(-c2ccccc2)n1-c1ccccc1 (centres unmarked) |  |  |  | 2000 µg/mL
O=C(O)[C@H]1O[C@@H](Oc2c(-c3ccc(O)c(O)c3)oc3cc(O)cc(O)c3c2=O)[C@H](O)[C@@H](O)[C@@H]1O | broth dilution |  | 16 h | > 250 µg/mL
Cc1nn(-c2ccccc2)c2c1C(c1ccco1)N(C(=O)c1ccncc1)N2 (centres unmarked) |  | MTCC96 | 24 h | 64 µg/mL
COc1cc(Cc2cnc(N)nc2N)cc(OC)c1OC | broth dilution | FDA209 |  | 16 µg/mL
C[C@@H]1O[C@@H](OC[C@H]2O[C@@H](Oc3cc(O)c4c(c3)O[C@H](c3ccc(O)cc3)CC4=O)[C@H](O)[C@@H](O)[C@@H]2O)[C@H](O)[C@H](O)[C@H]1O | broth dilution |  | 16 h | > 250 µg/mL
Cc1[nH]c(C(=O)Nc2ccc(C(=O)NCC(=O)O)cc2N2CC[C@@H](NC(=O)OC(C)(C)C)C2)c(Cl)c1Cl | broth dilution | ATCC29213 |  | > 32 µg/mL
CC1(C)S[C@@H]2[C@H](NC(=O)[C@H](N)c3ccccc3)C(=O)N2[C@H]1C(=O)O | broth dilution | FDA209 |  | 4 µg/mL
Cl.O=C(O)CNC(=O)c1ccc(NC(=O)c2cc(Br)c(Br)[nH]2)c(N2CCNCC2)c1 | broth dilution | ATCC29213 |  | > 32 µg/mL
O=C(C=Cc1ccc(O)c(O)c1)Oc1ccccc1 | broth dilution | FDA209 |  | 16 µg/mL
CC(C)(C)OC(=O)N1CCN(c2cc(C(=O)NCC(=O)O)ccc2NC(=O)c2cc(Br)c(Br)[nH]2)CC1 | broth dilution | ATCC29213 |  | > 32 µg/mL
CC(C)=CCCC(C)=CC1c2c(C)nn(-c3ccccc3)c2NN1C(=O)c1ccncc1 (centres unmarked) |  | MTCC96 | 24 h | > 100 µg/mL
Cc1[nH]c(C(=O)Nc2ccc(C(=O)NCC(=O)O)cc2N2CC[C@@H](N)C2)c(Cl)c1Cl.Cl | broth dilution | ATCC29213 |  | > 32 µg/mL
CC(O)CSc1nnc(-c2cc3c(ccc4ccccc43)o2)n1-c1ccccc1 (centres unmarked) |  |  |  | 10000 µg/mL
Cc1nn(-c2ccccc2)c2c1C(c1c[nH]c3ccccc13)N(C(=O)c1ccncc1)N2 (centres unmarked) |  | MTCC96 | 24 h | > 100 µg/mL
Cc1ccc(-c2nnc(SCC(C)O)n2-c2ccccc2)cc1 (centres unmarked) |  |  |  | 3500 µg/mL
CC(C)(C)OC(=O)N[C@H]1CCN(c2cc(C(=O)NCC(=O)O)ccc2NC(=O)c2cc(Br)c(Br)[nH]2)C1 | broth dilution | ATCC29213 |  | > 32 µg/mL
CC1CCC(C(C)C)C(OC(=O)C=Cc2ccc(O)c(O)c2)C1 (centres unmarked) | broth dilution | FDA209 |  | 4 µg/mL
